Measurements of several laboratories.
Each line is one published result; the experiments were not run side by side.

The CC50 of `Cn1cc2c3c1C(=O)C(N)=CC3=NCC2` is reported as 2000 nM (HCT-116; cell growth or viability, MTT; 72 h).
`C#CCN(C)CCCCCCOCc1ccc(CN(C)c2c3c(nc4ccccc24)CCCC3)cc1` has an AUC(0-inf) of 0.17 µg·h/mL (male Sprague-Dawley rat, plasma; intravenous, 1 mg/kg).
With `COCC1=N[C@@]2(O)[C@H](C(=O)N(C)OC)[C@@H](c3ccccc3)[C@]3(c4ccc(OC)cc4)Oc4cc(OC)cc(OC)c4[C@]23N1` the Papp was 783 ×10⁻⁶ cm/s (PAMPA; 50 µM, 30 min, pH 7.4).
With `[2H]C([2H])([18F])[C@]([2H])(N)C(=O)O` the tracer uptake was 1.73 %ID/g (U-87 MG; bone; 110 min, tumour-bearing).
`C[C@]12CC[C@H]3[C@@H](CC=C4CC(O)CC[C@@]43CO)[C@@H]1CCC2O` (some centres unmarked) has an AUC of 0.167 µg·h/mL (rat, plasma; intravenous, 1 mg/kg).
For `Cn1cc2c3c1C(=O)C(N)=CC3=[N+](C)CC2`, the CC50 was 1000 nM (HCT-116; cell growth or viability, MTT; 72 h).
`Cn1c2cccc(=O)c-2nc2ccccc21` gave a Papp of 8.6 ×10⁻⁶ cm/s (PAMPA; 40 µM, 5 h, pH 7.4).
With `CC(=O)c1c([O-])cc(C)oc1=O.[Na+]` the AUC(0-t) was 3190 µg·h/mL (rat, serum; oral, 200 mg/kg).
